According to ChEMBL document CHEMBL1144710, “epigenetic multiple ligands: mixed histone/protein methyltransferase, acetyltransferase, and class III deacetylase (sirtuin) inhibitors” (J Med Chem, 2008):
Activity calls are given as the source filed them. Unless noted, the rule behind the calls is not given here.

Key:
U-937 [1] = assay: Inhibition of histone H3R17 methylation in human U937 cells at 50 uM after 24 hrs; assay type: functional, cell-based
Procedure, shortened: (§1)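 U937 cells treated at 50 µM for 24 h. Histones extracted with Triton buffer, then 0.2 M HCl overnight at 4 °C. 3–10 µg run on 15% SDS-PAGE and immunoblotted with anti-monomethyl-H3K4, monomethyl-H4R3 or dimethyl-H3R17 (1:500, overnight 4 °C), ECL detection. Loading controls: total H4 (H3K4), Ponceau Red (Arg marks).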

[2] = molecular target: T1, Histone-lysine N-methyltransferase SETD7 (Homo sapiens) (UniProt Q8WTS6); assay: Inhibition of human recombinant SET7 assessed as histone H3 protein methylation at 100 uM
T1 sequence (whole entry): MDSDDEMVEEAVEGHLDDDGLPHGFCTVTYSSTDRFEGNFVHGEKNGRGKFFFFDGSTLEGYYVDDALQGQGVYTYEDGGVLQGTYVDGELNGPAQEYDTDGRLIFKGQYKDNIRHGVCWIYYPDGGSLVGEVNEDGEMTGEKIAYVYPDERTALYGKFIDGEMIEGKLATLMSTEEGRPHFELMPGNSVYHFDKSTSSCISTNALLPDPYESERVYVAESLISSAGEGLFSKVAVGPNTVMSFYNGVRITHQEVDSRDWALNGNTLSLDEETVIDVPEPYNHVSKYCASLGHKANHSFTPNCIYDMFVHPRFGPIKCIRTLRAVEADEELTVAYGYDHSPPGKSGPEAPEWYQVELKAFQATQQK
Procedure, shortened: (§2)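 Recombinant enzymes (0.2 µg) with substrate (0.5 µg: Npl3p for PRMT1, PABP1 for CARM1, histone H3 for SET7), 0.5 µM [3H]AdoMet and 100 µM compound in PBS pH 7.4 with 3.3% v/v DMSO, 90 min at 30 °C. Products separated by 10% SDS-PAGE, transferred to PVDF, detected by fluorography on film overnight.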

[3] = molecular target: Protein arginine N-methyltransferase 1 (Homo sapiens) (UniProt Q99873); assay: Inhibition of human recombinant PRMT1 assessed as nuclear ribonucleoprotein Npl3p methylation at 100 uM; procedure, shortened: as §2
[4] = molecular target: RmtA (Emericella nidulans) (UniProt Q5VLE3); assay: Inhibition of Aspergillus nidulans RmtA at 88.5 uM
Procedure, shortened: (§3)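 Enzyme was GST-RmtA fusion expressed in E. coli BL21 and glutathione-affinity purified (500 ng), preincubated with compound for 15 min at room temperature. Then 20 µg chicken erythrocyte core histones and 0.55 µCi [3H]AdoMet were added, 30 min at 30 °C. Stopped with 25% TCA, filtered, counted by liquid scintillation.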

U-937 [5] = assay: Inhibition of histone H4R3 methylation in human U937 cells at 50 uM after 24 hrs; assay type: functional, cell-based; procedure, shortened: as §1
[6] = molecular target: T2, Histone-arginine methyltransferase CARM1 (Homo sapiens) (UniProt Q86X55); assay: Inhibition of human recombinant CARM1 assessed as poly(A) binding protein 1 methylation at 100 uM; procedure, shortened: as §2
T2 sequence (whole entry): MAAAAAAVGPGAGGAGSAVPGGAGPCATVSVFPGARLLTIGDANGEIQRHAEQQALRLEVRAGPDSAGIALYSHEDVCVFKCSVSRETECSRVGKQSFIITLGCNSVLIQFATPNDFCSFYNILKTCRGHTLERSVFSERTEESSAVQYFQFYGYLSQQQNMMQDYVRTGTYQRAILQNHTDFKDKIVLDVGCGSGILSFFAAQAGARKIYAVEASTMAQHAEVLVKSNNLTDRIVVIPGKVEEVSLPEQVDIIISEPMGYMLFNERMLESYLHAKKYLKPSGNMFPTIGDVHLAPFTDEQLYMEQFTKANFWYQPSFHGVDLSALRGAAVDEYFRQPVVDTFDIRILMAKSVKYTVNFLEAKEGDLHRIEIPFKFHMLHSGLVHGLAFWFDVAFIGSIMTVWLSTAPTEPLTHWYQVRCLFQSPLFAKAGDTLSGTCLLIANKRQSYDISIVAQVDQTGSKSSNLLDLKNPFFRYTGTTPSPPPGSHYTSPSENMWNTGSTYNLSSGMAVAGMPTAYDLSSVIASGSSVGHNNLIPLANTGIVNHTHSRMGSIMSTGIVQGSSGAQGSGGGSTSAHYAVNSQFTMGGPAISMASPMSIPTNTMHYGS

U-937 [7] = assay: Inhibition of histone H3K4 methylation in human U937 cells at 50 uM after 24 hrs; assay type: functional, cell-based; procedure, shortened: as §1
[8] = molecular target: T3, NAD-dependent protein deacetylase sirtuin-2 (Homo sapiens) (UniProt Q8IXJ6); assay: Inhibition of human SIRT2 at 25 uM
T3 sequence (whole entry): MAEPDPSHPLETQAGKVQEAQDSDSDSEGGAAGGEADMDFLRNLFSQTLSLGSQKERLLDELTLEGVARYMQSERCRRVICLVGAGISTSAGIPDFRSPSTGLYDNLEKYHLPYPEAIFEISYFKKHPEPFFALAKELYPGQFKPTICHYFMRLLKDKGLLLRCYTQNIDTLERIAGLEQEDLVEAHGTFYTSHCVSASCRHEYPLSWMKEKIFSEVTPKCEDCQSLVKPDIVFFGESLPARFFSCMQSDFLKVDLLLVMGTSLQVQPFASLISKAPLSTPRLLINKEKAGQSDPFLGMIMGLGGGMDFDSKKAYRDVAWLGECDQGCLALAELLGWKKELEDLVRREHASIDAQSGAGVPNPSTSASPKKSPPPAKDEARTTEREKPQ
Procedure, shortened: (§4)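 Fluorescent two-stage assay. SIRT1 (1 U/well) or SIRT2 (5 U/well) with Fluor de Lys-SIRT1/2 substrate, NAD+ and compound at 25 µM, 37 °C for 2 h. Developer II containing nicotinamide then stopped the reaction and generated signal, read at ex 360/em 460 nm.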

[9] = molecular target: Protein arginine N-methyltransferase 1 (Homo sapiens) (UniProt Q99873); assay: Inhibition of human recombinant PRMT1 assessed as histone H4 methylation at 50 uM
[10] = molecular target: T4, NAD-dependent protein deacetylase sirtuin-1 (Homo sapiens) (UniProt Q96EB6); assay: Inhibition of human SIRT1 at 25 uM; procedure, shortened: as §4
T4 sequence (whole entry): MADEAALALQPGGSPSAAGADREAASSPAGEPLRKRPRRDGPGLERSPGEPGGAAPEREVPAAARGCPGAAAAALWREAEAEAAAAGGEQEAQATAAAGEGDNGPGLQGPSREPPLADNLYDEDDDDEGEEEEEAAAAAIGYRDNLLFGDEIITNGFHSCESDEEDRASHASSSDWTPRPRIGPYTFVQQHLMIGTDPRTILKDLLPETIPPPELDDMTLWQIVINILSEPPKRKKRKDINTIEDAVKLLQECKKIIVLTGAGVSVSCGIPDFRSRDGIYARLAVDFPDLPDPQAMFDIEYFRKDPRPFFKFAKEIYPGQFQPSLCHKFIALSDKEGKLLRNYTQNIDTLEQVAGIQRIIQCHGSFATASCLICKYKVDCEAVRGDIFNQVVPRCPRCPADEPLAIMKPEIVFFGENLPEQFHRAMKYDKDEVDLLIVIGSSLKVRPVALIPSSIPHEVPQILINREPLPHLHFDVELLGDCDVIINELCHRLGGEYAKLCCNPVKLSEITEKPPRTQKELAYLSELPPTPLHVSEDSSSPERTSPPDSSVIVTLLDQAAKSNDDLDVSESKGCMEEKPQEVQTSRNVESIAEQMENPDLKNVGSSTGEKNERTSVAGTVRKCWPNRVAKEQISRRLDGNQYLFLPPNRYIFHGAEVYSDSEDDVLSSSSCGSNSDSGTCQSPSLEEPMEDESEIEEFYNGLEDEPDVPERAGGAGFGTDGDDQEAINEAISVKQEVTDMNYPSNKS

U-937 [11] = assay: Inhibition of human p300/CBP in U937 cells at 50 uM assessed as histone H3 acetylation; assay type: cell-based
Procedure, shortened: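 Source was U937 nuclear extract (10 µg per assay) as p300/CBP HAT, with histone H3 substrate and compound at 50 µM or DMSO control for 90 min. Acetyl-H3 detected by indirect ELISA, quantified against acetylated H3 peptide standard curves, […].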

RmtA = RmtA (Emericella nidulans, UniProt Q5VLE3); assay: Inhibition of Aspergillus nidulans RmtA; procedure, shortened: as §3
U-937 [12] = assay: Induction of granulocytic differentiation in human U937 cells assessed as CD11c expression at 5 uM after 30 hrs; assay type: functional
Procedure, shortened: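 U937 cells treated for 30 h, then stained with PE-conjugated CD11c (PE mouse IgG1 as control) for 30 min at 4 °C in the dark and resuspended in PBS with PI (0.25 µg/mL). Read-out is percent CD11c-positive/PI-negative cells, with dead PI-positive cells excluded. Coloured compounds limited the top dose to 5 µM or lower.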

U-937 [13] = assay: Cell cycle arrest in human U937 cells assessed as accumulation at S/G2 phase at 25 uM after 30 hrs; assay type: functional, cell-based
Procedure, shortened: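 U937 cells in RPMI with 10% fetal calf serum, HEPES and glutamine, kept at 200000 cells/mL; treated at 25 µM for 30 h, then the distribution across cell cycle phases was analysed.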

U-937 [14] = assay: Induction of apoptosis in human U937 cells at 25 uM after 30 hrs; assay type: functional
Procedure, shortened: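 Apoptosis read as caspase 3 activation by FACS, in U937 cells (RPMI, 10% fetal calf serum, 200000 cells/mL) exposed to 25 µM for 30 h.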

[15] = molecular target: RmtA (Emericella nidulans) (UniProt Q5VLE3); assay: Inhibition of Aspergillus nidulans RmtA at 84.6 uM; procedure, shortened: as §3
[16] = molecular target: RmtA (Emericella nidulans) (UniProt Q5VLE3); assay: Inhibition of Aspergillus nidulans RmtA at 91.8 uM; procedure, shortened: as §3
[17] = molecular target: RmtA (Emericella nidulans) (UniProt Q5VLE3); assay: Inhibition of Aspergillus nidulans RmtA at 77 uM
[18] = molecular target: RmtA (Emericella nidulans) (UniProt Q5VLE3); assay: Inhibition of Aspergillus nidulans RmtA at 70.4 uM; procedure, shortened: as §3

Sequence of Protein arginine N-methyltransferase 1 (Homo sapiens) (Q99873 whole entry, looked up): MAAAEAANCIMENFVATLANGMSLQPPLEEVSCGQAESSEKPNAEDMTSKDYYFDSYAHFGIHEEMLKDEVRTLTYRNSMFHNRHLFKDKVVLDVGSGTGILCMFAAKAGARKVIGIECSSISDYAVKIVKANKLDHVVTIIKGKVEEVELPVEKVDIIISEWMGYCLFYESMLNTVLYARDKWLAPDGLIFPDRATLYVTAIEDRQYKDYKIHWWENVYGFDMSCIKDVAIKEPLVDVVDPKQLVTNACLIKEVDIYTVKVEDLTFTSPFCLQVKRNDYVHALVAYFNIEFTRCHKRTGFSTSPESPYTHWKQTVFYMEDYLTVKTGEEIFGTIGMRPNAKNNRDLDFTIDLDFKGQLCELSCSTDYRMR
Sequence of RmtA (Emericella nidulans) (Q5VLE3 as listed by the source): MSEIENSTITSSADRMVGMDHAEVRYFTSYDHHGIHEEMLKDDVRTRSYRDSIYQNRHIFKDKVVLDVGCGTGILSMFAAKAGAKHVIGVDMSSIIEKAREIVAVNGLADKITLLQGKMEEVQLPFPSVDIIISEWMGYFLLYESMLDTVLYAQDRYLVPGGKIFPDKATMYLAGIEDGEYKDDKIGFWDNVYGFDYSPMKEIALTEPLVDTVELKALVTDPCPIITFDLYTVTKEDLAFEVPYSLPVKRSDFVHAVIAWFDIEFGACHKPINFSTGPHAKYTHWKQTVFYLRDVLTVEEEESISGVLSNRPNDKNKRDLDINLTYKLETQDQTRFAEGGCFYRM
Sequence of RmtA (Q5VLE3 whole entry): as the sequence (Q5VLE3 as listed by the source) above

Row | Activity [2] | Activity [3] | Activity [6] | Structure (SMILES) | Activity (U-937 [1]) | Activity (U-937 [5]) | Activity (U-937 [7]) | further results
1 | inactive | inactive | Active | O=C1/C(=C/c2ccc(O)c(Br)c2)CSC/C1=C\c1ccc(O)c(Br)c1 | Active | Active | Active | inhibition [4]: 0%
2 | inactive | inactive | Active | O=C1/C(=C/c2ccc(O)c(Br)c2)CN(Cc2ccccc2)C/C1=C\c1ccc(O)c(Br)c1 | Active | Active | Active | inhibition [17]: 0%

The remaining lines, values behind:

Row | Structure (SMILES) | Activity [2] | Activity [3] | Activity [6] | Activity (U-937 [1]) | Activity (U-937 [5]) | Activity (U-937 [7]) | further results
3 | O=C1/C(=C/c2cc(Br)c(O)c(Br)c2)CSC/C1=C\c1cc(Br)c(O)c(Br)c1 | Active | Active | Active | Active | Active | Active | inhibition [8]: 59%; inhibition [9]: 73%; inhibition [10]: 54%; inhibition (U-937 [11]): 69%; IC50 (RmtA): 45 µM; Activity (U-937 [12]): 9.1%; Activity (U-937 [13]): Active; Activity (U-937 [14]): 40.7%
4 | CN1C2CCC1/C(=C\c1ccc(O)c(Br)c1)C(=O)/C2=C/c1ccc(O)c(Br)c1 | – | – | – | Active | Active | Active | inhibition [15]: 0%
5 | CC(C)(C(=O)/C=C/c1ccc(O)c(Br)c1)C(=O)/C=C/c1ccc(O)c(Br)c1 | – | – | – | Active | Active | – | inhibition [16]: 0%
6 | O=C(Nc1cc(Br)c(O)c(Br)c1)c1ccc(C(=O)Nc2cc(Br)c(O)c(Br)c2)cc1 | – | – | – | Active | Active | – | inhibition [18]: 0%
